Experimental data reported in ChEMBL document CHEMBL1156266, “Antisense oligonucleotides containing conformationally constrained 2',4'-(N-methoxy)aminomethylene and 2',4'-aminooxymethylene and 2'-O,4'-C-aminomethylene bridged nucleoside analogues show improved potency in animal models” (J Med Chem, 2010).
Active and inactive are the calls of the source. The calls are words filed in the database; no cut-off is given here.

Assays:
[1] = system: Mus musculus; assay: Hepatotoxicity in BALB/c mouse assessed as liver ALT level at 0.5 to 14.8 mg/kg, ip administered twice a week for 3 weeks measured after 72 hrs of last dose; type: toxicity, organism-based; set-up: dose 0.5-14.8 mg/kg, route intraperitoneal; conditions: in vivo
Outline: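 Male 6-week-old Balb/c mice dosed ip in PBS twice weekly for 3 weeks: 0.7–23 mg/kg (four levels) or 0.5–14.6/14.8 mg/kg. Killed 72 h after final dose. Plasma from cardiac-puncture blood, ALT on clinical bioanalyzer. Errors are SD.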

[2] = system: Mus musculus; assay: Toxicity in BALB/c mouse assessed as effect on liver weight at 0.5 to 14.8 mg/kg, ip administered twice a week for 3 weeks measured after 72 hrs of last dose; type: organism-based; set-up: dose 0.5-14.8 mg/kg, route intraperitoneal; conditions: in vivo
Outline: (§1)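 Male Balb/c mice, ip ASO in PBS twice weekly for 3 weeks at four dose levels. Body weight recorded before each dose. Killed 3 days after last dose. Organ weights normalized to body weight, expressed relative to the saline-treated group.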

[3] = Reduction in PTEN mRNA expression in mouse bEND.3 cells after 24 hrs by qRT-PCR analysis; type: functional, cell-based; conditions: for IC50: BEND3, 24 h
Outline: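 bEnd.3 cells in DMEM/10% FBS, seeded at 1 × 10^4 cells/well the day before. Transfected 4 h at 37 °C with Lipofectin 3 μg/mL in OptiMEM, eight 1:2 dilutions (40 nM to 312.5 pM), then refed with complete medium for 24 h. PTEN RNA by qRT-PCR, normalized to cyclophilin A, as % untreated control. Triplicate plates. IC50 from sigmoidal fit, top 100%, bottom 0%.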

[4] = system: Mus musculus; assay: Toxicity in BALB/c mouse assessed as effect on kidney weight at 0.5 to 14.8 mg/kg, ip administered twice a week for 3 weeks measured after 72 hrs of last dose; type: organism-based; set-up: dose 0.5-14.8 mg/kg, route intraperitoneal; conditions: in vivo; outline: as §1
[5] = system: Mus musculus; assay: Reduction in PTEN mRNA expression in ip dosed BALB/c mouse liver administered twice a week for 3 weeks measured after 72 hrs of last dose by RT-PCR analysis; type: functional
Outline: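 Male Balb/c mice, 6-week-old, ASO in PBS ip twice weekly for 3 weeks, four dose levels. Killed 72 h after last dose. Liver homogenized in guanidine isothiocyanate buffer, RNA column-purified. PTEN RNA by fluorescence qRT-PCR, normalized to cyclophilin A. Errors are SD.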

[6] = system: Nucleic Acid; assay: Binding affinity to mouse PTEN mRNA assessed as melting temperature at 4 uM by thermal denaturation assay; type: nucleic-acid assay
Outline: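 Duplex with complementary length-matched RNA; UV absorbance versus temperature curves in 100 mM Na+, 10 mM phosphate, 0.1 mM EDTA, 4 μM each strand. Tm is the average of two experiments.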

[7] = system: Mus musculus; assay: Toxicity in BALB/c mouse assessed as effect on body weight at 0.5 to 14.8 mg/kg, ip administered twice a week for 3 weeks measured after 72 hrs of last dose; type: organism-based; set-up: dose 0.5-14.8 mg/kg, route intraperitoneal; conditions: in vivo; outline: as §1
[8] = system: Mus musculus; assay: Reduction in PTEN mRNA expression in BALB/c mouse liver at 37 mg/kg, ip administered once a week for 3 weeks measured after 72 hrs of last dose by RT-PCR analysis; type: functional, organism-based; set-up: dose 37 mg/kg

IC50 [3]	Tm [6]	Structure (SMILES)	Activity [1]	Activity [2]	Activity [3]	Activity [4]	Activity [5]	ED50 [5]	Activity [7]	Activity [8]
3.4 nM	55.4 °C	Cc1cn([C@@H]2O[C@]3(CO)CON(C)[C@@H]2[C@@H]3OP(O)(=S)OC[C@]23CON(C)[C@@H]([C@H](n4cc(C)c(=O)[nH]c4=O)O2)[C@@H]3OP(O)(=S)OC[C@H]2O[C@@H](n3cc(C)c(=O)[nH]c3=O)C[C@@H]2OP(O)(=S)OC[C@H]2O[C@@H](n3cnc4c(N)ncnc43)[C@H](O)[C@@H]2OP(O)(=S)OC[C@H]2O[C@@H](n3cnc4c(=O)[nH]c(N)nc43)[C@H](O)[C@@H]2OP(O)(=S)OC[C@H]2O[C@@H](n3ccc(N)nc3=O)[C@H](O)[C@@H]2OP(O)(=S)OC[C@H]2O[C@@H](n3cnc4c(N)ncnc43)[C@H](O)[C@@H]2OP(O)(=S)OC[C@H]2O[C@@H](n3ccc(N)nc3=O)[C@H](O)[C@@H]2OP(O)(=S)OC[C@H]2O[C@@H](n3cc(C)c(=O)[nH]c3=O)C[C@@H]2OP(O)(=S)OC[C@H]2O[C@@H](n3cnc4c(=O)[nH]c(N)nc43)[C@H](O)[C@@H]2OP(O)(=S)OC[C@H]2O[C@@H](n3cnc4c(=O)[nH]c(N)nc43)[C@H](O)[C@@H]2OP(O)(=S)OC[C@H]2O[C@@H](n3ccc(N)nc3=O)[C@H](O)[C@@H]2OP(O)(=S)OC[C@]23CON(C)[C@@H]([C@H](n4cc(C)c(N)nc4=O)O2)[C@@H]3OP(O)(=S)OC[C@]23CON(C)[C@@H]([C@H](n4cc(C)c(=O)[nH]c4=O)O2)[C@@H]3O)c(=O)nc1N (stereo not given in full)	Non-toxic	Non-toxic	Dose-dependent effect	Non-toxic	Dose-dependent effect	11 mg/kg	Non-toxic	
3.2 nM	57.7 °C	Cc1cn([C@@H]2O[C@]3(CO)CNO[C@@H]2[C@@H]3OP(O)(=S)OC[C@]23CNO[C@@H]([C@H](n4cc(C)c(=O)[nH]c4=O)O2)[C@@H]3OP(O)(=S)OC[C@H]2O[C@@H](n3cc(C)c(=O)[nH]c3=O)C[C@@H]2OP(O)(=S)OC[C@H]2O[C@@H](n3cnc4c(N)ncnc43)[C@H](O)[C@@H]2OP(O)(=S)OC[C@H]2O[C@@H](n3cnc4c(=O)[nH]c(N)nc43)[C@H](O)[C@@H]2OP(O)(=S)OC[C@H]2O[C@@H](n3ccc(N)nc3=O)[C@H](O)[C@@H]2OP(O)(=S)OC[C@H]2O[C@@H](n3cnc4c(N)ncnc43)[C@H](O)[C@@H]2OP(O)(=S)OC[C@H]2O[C@@H](n3ccc(N)nc3=O)[C@H](O)[C@@H]2OP(O)(=S)OC[C@H]2O[C@@H](n3cc(C)c(=O)[nH]c3=O)C[C@@H]2OP(O)(=S)OC[C@H]2O[C@@H](n3cnc4c(=O)[nH]c(N)nc43)[C@H](O)[C@@H]2OP(O)(=S)OC[C@H]2O[C@@H](n3cnc4c(=O)[nH]c(N)nc43)[C@H](O)[C@@H]2OP(O)(=S)OC[C@H]2O[C@@H](n3ccc(N)nc3=O)[C@H](O)[C@@H]2OP(O)(=S)OC[C@]23CNO[C@@H]([C@H](n4cc(C)c(N)nc4=O)O2)[C@@H]3OP(O)(=S)OC[C@]23CNO[C@@H]([C@H](n4cc(C)c(=O)[nH]c4=O)O2)[C@@H]3O)c(=O)nc1N (stereo not given in full)			Dose-dependent effect			> 37 mg/kg		inactive
	58 °C	Cc1cn([C@H]2C[C@H](OP(O)(=S)OC[C@H]3O[C@@H](n4cnc5c(=O)[nH]c(N)nc54)[C@H](O)[C@@H]3OP(O)(=S)OC[C@H]3O[C@@H](n4cnc5c(=O)[nH]c(N)nc54)[C@H](O)[C@@H]3OP(O)(=S)OC[C@H]3O[C@@H](n4ccc(N)nc4=O)[C@H](O)[C@@H]3OP(O)(=S)OC[C@]34CO[C@@H]([C@H](n5ccc(N)nc5=O)O3)[C@@H]4OP(O)(=S)OC[C@]34CO[C@@H]([C@H](n5ccc(=O)[nH]c5=O)O3)[C@@H]4O)[C@@H](COP(O)(=S)O[C@H]3[C@@H](O)[C@H](n4ccc(N)nc4=O)O[C@@H]3COP(O)(=S)O[C@H]3[C@@H](O)[C@H](n4cnc5c(N)ncnc54)O[C@@H]3COP(O)(=S)O[C@H]3[C@@H](O)[C@H](n4ccc(N)nc4=O)O[C@@H]3COP(O)(=S)O[C@H]3[C@@H](O)[C@H](n4cnc5c(=O)[nH]c(N)nc54)O[C@@H]3COP(O)(=S)O[C@H]3[C@@H](O)[C@H](n4cnc5c(N)ncnc54)O[C@@H]3COP(O)(=S)O[C@H]3C[C@H](n4cc(C)c(=O)[nH]c4=O)O[C@@H]3COP(O)(=S)O[C@H]3[C@H]4OC[C@@]3(COP(O)(=S)O[C@H]3[C@H]5OC[C@@]3(CO)O[C@H]5n3ccc(N)nc3=O)O[C@H]4n3ccc(=O)[nH]c3=O)O2)c(=O)[nH]c1=O (stereo not given in full)								
